How the values were obtained:
Assay type in all cases: functional
HL-60(TB) = assay: Anticancer activity against human HL-60(TB) cells assessed as cell growth promotion at 10^-5 M after 48 hrs by SRB assay relative to control
Method in brief: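 NCI-60 single-dose screen: compound at 10^-5 M, 48 h at 37 °C, 5% CO2; cells grown in RPMI 1640 with 5% FBS and 2 mM L-glutamine, pre-incubated 24 h before dosing. Adherent cells fixed with cold TCA; endpoint is sulforhodamine B protein staining. Percent growth of treated cells is reported relative to untreated control.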

UACC-257 = assay: Anticancer activity against human UACC257 cells assessed as cell growth promotion at 10^-5 M after 48 hrs by SRB assay relative to control
NCI-H322M = assay: Anticancer activity against human NCI-H322M cells assessed as cell growth promotion at 10^-5 M after 48 hrs by SRB assay relative to control
IGROV-1 = assay: Anticancer activity against human IGROV1 cells assessed as cell growth promotion at 10^-5 M after 48 hrs by SRB assay relative to control
NCI-H460 = assay: Anticancer activity against human NCI-H460 cells assessed as cell growth promotion at 10^-5 M after 48 hrs by SRB assay relative to control
LOX IMVI = assay: Anticancer activity against human LOXIMVI cells assessed as cell growth promotion at 10^-5 M after 48 hrs by SRB assay relative to control
OVCAR-3 = assay: Anticancer activity against human OVCAR3 cells assessed as cell growth promotion at 10^-5 M after 48 hrs by SRB assay relative to control
CCRF-CEM = assay: Anticancer activity against human CCRF-CEM cells assessed as cell growth promotion at 10^-5 M after 48 hrs by SRB assay relative to control
HOP-62 = assay: Anticancer activity against human HOP62 cells assessed as cell growth promotion at 10^-5 M after 48 hrs by SRB assay relative to control
SF-295 = assay: Anticancer activity against human SF295 cells assessed as cell growth promotion at 10^-5 M after 48 hrs by SRB assay relative to control
SW-620 = assay: Anticancer activity against human SW620 cells assessed as cell growth promotion at 10^-5 M after 48 hrs by SRB assay relative to control
OVCAR-5 = assay: Anticancer activity against human OVCAR5 cells assessed as cell growth promotion at 10^-5 M after 48 hrs by SRB assay relative to control
786-0 = assay: Anticancer activity against human 786-0 cells assessed as cell growth promotion at 10^-5 M after 48 hrs by SRB assay relative to control
[1] = Anticancer activity against human Hs 578T cells assessed as cell growth promotion at 10^-5 M after 48 hrs by SRB assay relative to control
NCI-H23 = assay: Anticancer activity against human NCI-H23 cells assessed as cell growth promotion at 10^-5 M after 48 hrs by SRB assay relative to control
MDA-MB-231 = assay: Anticancer activity against human MDA-MB-231 cells assessed as cell growth promotion at 10^-5 M after 48 hrs by SRB assay relative to control
NCI/ADR-RES = assay: Anticancer activity against human NCI/ADR-RES cells assessed as cell growth promotion at 10^-5 M after 48 hrs by SRB assay relative to control
COLO 205 = assay: Anticancer activity against human COLO205 cells assessed as cell growth promotion at 10^-5 M after 48 hrs by SRB assay relative to control
K562 = assay: Anticancer activity against human K562 cells assessed as cell growth promotion at 10^-5 M after 48 hrs by SRB assay relative to control
HCT-15 = assay: Anticancer activity against human HCT15 cells assessed as cell growth promotion at 10^-5 M after 48 hrs by SRB assay relative to control
A549 = assay: Anticancer activity against human A549 cells assessed as cell growth promotion at 10^-5 M after 48 hrs by SRB assay relative to control
SK-MEL-28 = assay: Anticancer activity against human SK-MEL-28 cells assessed as cell growth promotion at 10^-5 M after 48 hrs by SRB assay relative to control
MDA-MB-468 = assay: Anticancer activity against human MDA-MB-468 cells assessed as cell growth promotion at 10^-5 M after 48 hrs by SRB assay relative to control
MCF7 = assay: Anticancer activity against human MCF7 cells assessed as cell growth promotion at 10^-5 M after 48 hrs by SRB assay relative to control
PC-3 = assay: Anticancer activity against human PC3 cells assessed as cell growth promotion at 10^-5 M after 48 hrs by SRB assay relative to control
HT-29 = assay: Anticancer activity against human HT-29 cells assessed as cell growth promotion at 10^-5 M after 48 hrs by SRB assay relative to control
CAKI-1 = assay: Anticancer activity against human Caki1 cells assessed as cell growth promotion at 10^-5 M after 48 hrs by SRB assay relative to control
SF-268 = assay: Anticancer activity against human SF268 cells assessed as cell growth promotion at 10^-5 M after 48 hrs by SRB assay relative to control
U-251 = assay: Anticancer activity against human U251 cells assessed as cell growth promotion at 10^-5 M after 48 hrs by SRB assay relative to control
SF-539 = assay: Anticancer activity against human SF539 cells assessed as cell growth promotion at 10^-5 M after 48 hrs by SRB assay relative to control
Malme-3M = assay: Anticancer activity against human MALME-3M cells assessed as cell growth promotion at 10^-5 M after 48 hrs by SRB assay relative to control
HCT-116 = assay: Anticancer activity against human HCT116 cells assessed as cell growth promotion at 10^-5 M after 48 hrs by SRB assay relative to control
NCI-H226 = assay: Anticancer activity against human NCI-H226 cells assessed as cell growth promotion at 10^-5 M after 48 hrs by SRB assay relative to control
SN12C = assay: Anticancer activity against human SN12C cells assessed as cell growth promotion at 10^-5 M after 48 hrs by SRB assay relative to control
[2] = Anticancer activity against human […] cells assessed as cell growth promotion at 10^-5 M after 48 hrs by SRB assay relative to control
HCC 2998 = assay: Anticancer activity against human HCC2998 cells assessed as cell growth promotion at 10^-5 M after 48 hrs by SRB assay relative to control
SR = assay: Anticancer activity against human SR cells assessed as cell growth promotion at 10^-5 M after 48 hrs by SRB assay relative to control
UACC-62 = assay: Anticancer activity against human UACC62 cells assessed as cell growth promotion at 10^-5 M after 48 hrs by SRB assay relative to control

**Q.** What does the source list for `O=C(Nc1ccccc1C(=O)Nc1ccc(/C=C/c2ccc(Cl)cc2)cc1)c1ccco1`?
**A.** Activity (HL-60(TB)): 96.67%; Activity (UACC-257): 112%; Activity (NCI-H322M): 110%; Activity (IGROV-1): 117%; Activity (NCI-H460): 107%; Activity (LOX IMVI): 94.63%; Activity (OVCAR-3): 109%; Activity (CCRF-CEM): 103%; Activity (HOP-62): 104%; Activity (SF-295): 122%; Activity (SW-620): 106%; Activity (OVCAR-5): 108%; Activity (786-0): 103%; Activity [1]: 113%; Activity (NCI-H23): 95.98%; Activity (MDA-MB-231): 102%; Activity (NCI/ADR-RES): 104%; Activity (COLO 205): 128%; Activity (K562): 95.66%; Activity (HCT-15): 109%; Activity (A549): 102%; Activity (SK-MEL-28): 111%; Activity (MDA-MB-468): 108%; Activity (MCF7): 98.82%; Activity (PC-3): 115%; Activity (HT-29): 103%; Activity (CAKI-1): 89.89%; Activity (SF-268): 107%; Activity (U-251): 107%; Activity (SF-539): 97.41%; Activity (Malme-3M): 115%; Activity (HCT-116): 108%; Activity (NCI-H226): 105%; Activity (SN12C): 103%; Activity [2]: 120%; Activity (HCC 2998): 96.83%; Activity (SR): 109%; Activity (UACC-62): 101%

**Q.** With `NS(=O)(=O)c1ccc(NC(=O)c2ccccc2NC(=O)c2ccco2)cc1` as the compound, how does the Activity (HL-60(TB)) read?
**A.** 93.06%

**Q.** What about the Activity (UACC-257) of the same compound?
**A.** 100.1%

**Q.** What about the Activity (NCI-H322M) of the same compound?
**A.** 119.5%

**Q.** And the Activity (IGROV-1)?
**A.** 117%

**Q.** What about the Activity (NCI-H460) of the same compound?
**A.** 115.5%

**Q.** And the Activity (LOX IMVI)?
**A.** 101.6%

**Q.** And the Activity (OVCAR-3)?
**A.** 108%

**Q.** And the Activity (CCRF-CEM)?
**A.** 98.87%

**Q.** What about the Activity (HOP-62) of the same compound?
**A.** 106%

**Q.** What about the Activity (SF-295) of the same compound?
**A.** 103.8%

**Q.** What about the Activity (SW-620) of the same compound?
**A.** 101.9%

**Q.** And the Activity (OVCAR-5)?
**A.** 99.82%

**Q.** And the Activity (786-0)?
**A.** 108%

**Q.** What about the Activity [1] of the same compound?
**A.** 118%

**Q.** And the Activity (NCI-H23)?
**A.** 110.8%

**Q.** And the Activity (MDA-MB-231)?
**A.** 102%

**Q.** And the Activity (NCI/ADR-RES)?
**A.** 111%

**Q.** And the Activity (K562)?
**A.** 95.39%

**Q.** What about the Activity (HCT-15) of the same compound?
**A.** 105.5%

**Q.** What about the Activity (A549) of the same compound?
**A.** 106.3%

**Q.** What about the Activity (SK-MEL-28) of the same compound?
**A.** 107.1%

**Q.** And the Activity (MDA-MB-468)?
**A.** 106%

**Q.** And the Activity (MCF7)?
**A.** 95.61%

**Q.** And the Activity (PC-3)?
**A.** 118%

**Q.** And the Activity (HT-29)?
**A.** 99.28%

**Q.** What about the Activity (CAKI-1) of the same compound?
**A.** 100%

**Q.** And the Activity (SF-268)?
**A.** 98.43%

**Q.** What about the Activity (U-251) of the same compound?
**A.** 99.55%

**Q.** And the Activity (SF-539)?
**A.** 86.82%

**Q.** And the Activity (Malme-3M)?
**A.** 118.8%

**Q.** What about the Activity (HCT-116) of the same compound?
**A.** 109.7%

**Q.** And the Activity (NCI-H226)?
**A.** 114.6%

**Q.** And the Activity (SN12C)?
**A.** 105%

**Q.** And the Activity [2]?
**A.** 117.5%

**Q.** And the Activity (HCC 2998)?
**A.** 103.3%

**Q.** What about the Activity (SR) of the same compound?
**A.** 101.4%

**Q.** What about the Activity (UACC-62) of the same compound?
**A.** 107%

**Q.** Which Activity (HL-60(TB)) does the source give for `Oc1ccc(/C=C/c2nc3ccccc3nc2SCc2nc3ccccc3[nH]2)cc1` here?
**A.** 84.38%

**Q.** What about the Activity (UACC-257) of the same compound?
**A.** 117%

**Q.** And the Activity (IGROV-1)?
**A.** 71.03%

**Q.** And the Activity (NCI-H460)?
**A.** 95.51%

**Q.** And the Activity (LOX IMVI)?
**A.** 95.29%

**Q.** And the Activity (OVCAR-3)?
**A.** 102%

**Q.** And the Activity (CCRF-CEM)?
**A.** 77.99%

**Q.** And the Activity (HOP-62)?
**A.** 101%

**Q.** What about the Activity (SF-295) of the same compound?
**A.** 82.46%

**Q.** And the Activity (SW-620)?
**A.** 95.64%

**Q.** And the Activity (OVCAR-5)?
**A.** 102%

**Q.** What about the Activity (786-0) of the same compound?
**A.** 94.31%

**Q.** And the Activity [1]?
**A.** 110%

**Q.** What about the Activity (NCI-H23) of the same compound?
**A.** 102%

**Q.** What about the Activity (MDA-MB-231) of the same compound?
**A.** 95.18%

**Q.** And the Activity (NCI/ADR-RES)?
**A.** 100%

**Q.** And the Activity (COLO 205)?
**A.** 119%

**Q.** What about the Activity (K562) of the same compound?
**A.** 107%

**Q.** What about the Activity (HCT-15) of the same compound?
**A.** 96.67%

**Q.** What about the Activity (A549) of the same compound?
**A.** 85.66%

**Q.** What about the Activity (SK-MEL-28) of the same compound?
**A.** 102%

**Q.** What about the Activity (MDA-MB-468) of the same compound?
**A.** 114%

**Q.** What about the Activity (MCF7) of the same compound?
**A.** 89.91%

**Q.** And the Activity (PC-3)?
**A.** 96.98%

**Q.** And the Activity (HT-29)?
**A.** 86.49%

**Q.** What about the Activity (CAKI-1) of the same compound?
**A.** 76.71%

**Q.** And the Activity (SF-268)?
**A.** 91.53%

**Q.** And the Activity (U-251)?
**A.** 95.56%

**Q.** What about the Activity (SF-539) of the same compound?
**A.** 111%

**Q.** What about the Activity (Malme-3M) of the same compound?
**A.** 86.88%

**Q.** And the Activity (HCT-116)?
**A.** 89.77%

**Q.** What about the Activity (NCI-H226) of the same compound?
**A.** 99.33%

**Q.** And the Activity (SN12C)?
**A.** 94.78%

**Q.** What about the Activity [2] of the same compound?
**A.** 85.51%

**Q.** And the Activity (HCC 2998)?
**A.** 123%

**Q.** And the Activity (SR)?
**A.** 99.18%

**Q.** And the Activity (UACC-62)?
**A.** 96.99%
